Measurements published in ChEMBL document CHEMBL1138033, “S-alkylated homocysteine derivatives: new inhibitors of human betaine-homocysteine S-methyltransferase” (J Med Chem, 2006).

Experiments:
[1] = molecular target: T1, Betaine--homocysteine S-methyltransferase 1 (Homo sapiens) (UniProt Q93088); assay: Inhibition of human BHMT at 20 uM
T1 sequence (whole entry): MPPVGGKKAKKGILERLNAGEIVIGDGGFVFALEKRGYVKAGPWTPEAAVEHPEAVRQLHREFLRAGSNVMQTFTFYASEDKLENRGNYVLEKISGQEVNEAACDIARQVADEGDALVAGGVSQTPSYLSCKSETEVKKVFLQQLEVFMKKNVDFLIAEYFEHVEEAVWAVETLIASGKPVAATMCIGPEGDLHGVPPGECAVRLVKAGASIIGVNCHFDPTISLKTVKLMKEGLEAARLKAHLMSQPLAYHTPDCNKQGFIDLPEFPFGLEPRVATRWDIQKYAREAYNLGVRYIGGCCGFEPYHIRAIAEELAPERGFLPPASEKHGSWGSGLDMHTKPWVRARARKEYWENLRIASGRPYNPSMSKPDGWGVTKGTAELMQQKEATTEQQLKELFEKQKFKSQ
Outline: (§1)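 Recombinant human BHMT (0.2 µM) premixed with inhibitor, then 100 µM D,L-homocysteine and 250 µM N-methyl-¹⁴C-betaine (0.05 µCi) added; 50 mM K-phosphate pH 7.5, 10 mM β-mercaptoethanol, 37°C for 30 min. Radiolabel incorporation read against enzyme-free blanks; triplicates, percent relative to no-inhibitor control.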

[2] = molecular target: T1, Betaine--homocysteine S-methyltransferase 1 (Homo sapiens); assay: Inhibition of human BHMT at 1 uM; outline: as §1
[3] = molecular target: T2, Betaine--homocysteine S-methyltransferase 1 (Homo sapiens, UniProt Q93088); assay: Inhibition of human BHMT
T2 sequence (Q93088 whole entry): T1 sequence (whole entry)
Outline: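 Recombinant human BHMT (0.2 µM) mixed with inhibitor at ten concentrations, then 1 mM D,L-homocysteine and 2 mM betaine (¹⁴C-methyl labelled, 0.15 µCi) added in 50 mM K-phosphate pH 7.5 with 10 mM β-mercaptoethanol; 30 min at 37°C. Enzyme-free blanks subtracted. IC50 by nonlinear regression; points in duplicate, three independent assays.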

inhibition [1] | inhibition [2] | IC50 [3] | Compound
97.3% | 67.8% | 5 µM | NC(CC[S+]([O-])CCCCC(=O)O)C(=O)O (racemic)
89.8% | 55.3% |  | NC(CCSCC[S+]([O-])CC(=O)O)C(=O)O (racemic)
100% | 96.8% | 0.096 µM | NC(CCSCCSCC(=O)O)C(=O)O (racemic)
20.1% |  |  | NC(CCSCCCC(=O)O)C(=O)O (racemic)
0% |  |  | C=CCSCCC(N)C(=O)O (racemic)
10.1% |  |  | NC(CCSCc1ccc(CC(=O)O)cc1)C(=O)O (racemic)
8.8% |  |  | NC(CCSCC(=O)NCP(=O)(O)O)C(=O)O (racemic)
12.8% |  |  | NC(CCSc1cccc(C(=O)O)c1)C(=O)O (racemic)
0% |  |  | N[C@@H](CSCCCCC(=O)O)C(=O)O
20.5% |  |  | CSCSCCC(N)C(=O)O (racemic)
42.5% |  |  | NC(CCSc1ccccc1C(=O)O)C(=O)O (racemic)

The next lines start with the molecule.

Compound | inhibition [1] | inhibition [2] | IC50 [3]
NC(CCSCCCCC(=O)O)C(=O)O (racemic) | 100% | 98.3% | 
NC(CCSCC(N)C(=O)O)C(=O)O (stereo not given) | 18.8% |  | 
NC(CCSSCCC(=O)O)C(=O)O (racemic) | 30% | 0% | 
NC(CCSCCCCCC(=O)O)C(=O)O (racemic) | 100% | 99.9% | 0.2 µM
NC(CCSCCOCP(=O)(O)O)C(=O)O (racemic) | 25.5% |  | 
NC(CC[S+]([O-])CC(N)C(=O)O)C(=O)O (stereo not given) | 9.5% |  | 
NC(CCSSCCC(N)C(=O)O)C(=O)O (stereo not given) | 0% |  | 
NC(CCSc1ccc(C(=O)O)cc1)C(=O)O (racemic) | 98.6% | 84.8% | 7 µM
NC(CCS(=O)(=O)CCCCC(=O)O)C(=O)O (racemic) | 28.8% |  | 
COC(=O)C(N)CCSCC(=O)NCP(=O)(O)O (racemic) | 0% |  | 
NC(CCSCCCCP(=O)(O)O)C(=O)O (racemic) | 97.8% | 74% | 5.7 µM
